# Compounds with a hit are over-represented: about 11% of the library has one in this group of screens.
# TNAP act DEA = human TNAP activation, intermediate phosphate acceptor | AID 813 | purified TNAP, CDP-star luminescence, 100 mM DEA, 30 min; active compounds read high; scale: 0 levamisole-inhibited, 1 vehicle-only enzyme | P05186 | 64,000 tested, under 10 active | activation factor at 20 µM;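 active = activation factor of at least 2 at 20 µM, relative to controls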
# Target sequence (P05186 whole entry, looked up): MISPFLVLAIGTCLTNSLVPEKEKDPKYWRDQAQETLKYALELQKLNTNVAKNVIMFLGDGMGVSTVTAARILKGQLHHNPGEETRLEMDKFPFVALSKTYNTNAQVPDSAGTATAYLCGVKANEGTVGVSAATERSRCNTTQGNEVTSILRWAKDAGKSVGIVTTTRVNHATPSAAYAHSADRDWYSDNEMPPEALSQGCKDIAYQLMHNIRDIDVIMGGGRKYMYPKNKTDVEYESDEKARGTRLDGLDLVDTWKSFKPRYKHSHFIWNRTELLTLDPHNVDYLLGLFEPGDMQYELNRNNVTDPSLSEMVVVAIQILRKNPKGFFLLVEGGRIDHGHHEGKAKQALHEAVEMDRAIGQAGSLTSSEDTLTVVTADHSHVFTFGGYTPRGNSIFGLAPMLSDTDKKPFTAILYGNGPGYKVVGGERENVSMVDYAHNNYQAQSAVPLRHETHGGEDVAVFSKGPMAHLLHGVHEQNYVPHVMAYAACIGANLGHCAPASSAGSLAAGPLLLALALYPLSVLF
# S1P1 ag pot = agonists and agonism potentiators of human S1P1 receptor; P21453; S1P1 CRE-bla cells, forskolin, beta-lactamase FRET, potentiator mode; S1P1 agonist co-added at EC20, 2 nM; 100% = saturating reference agonist, 0% = basal; activation, % at 9.5 µM; 56,000 compounds, 0.57% hits;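 active = activation above a cutoff set at the mean activation of all tested compounds plus 3 SD, cut at about 54% in these data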;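 note: forskolin at 4 µM as EC80 and the EC20 agonist is SEW2871; 100% = SEW2871 at its EC100 plus forskolin at EC80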
# M1 antagonist = antagonists of rat M1 muscarinic receptor; CHO-M1 cells, Fluo-4 calcium, ACh EC80 antagonist mode; active compounds read low; P08482; 64,000 compounds, 3.4% hits; B-score at 10 µM;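 active = calcium fluorescence response, raw or row-and-column corrected B-score, differing from the plate sample mean either way at a set confidence level, mostly lower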
# S1P3 ag = activates the human S1P3 receptor; S1P3 NFAT-BLA reporter cells, agonism, FRET ratio; relative to 1 µM S1P, basal subtracted; AID 373; Q99500; activation, % at 4.5 µM; 60,000 compounds, 0.1% hits;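 active = activation above the screen-wide mean plus 3 SD, cut at about 4.5% in these data, passing the limit was not always enough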
#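 Assay system: stable CHO line with human S1P3, Gα16, NFAT-BLA reporter; Detection: FRET β-lactamase substrate fluorescence, excitation 405 nm, 460/535 nm emission ratio, background-subtracted; Read-out: percent activation versus median 1 µM S1P response, basal-subtracted, per plate; Incubation: cells plated overnight, compound 4 h 37 °C, substrate 2 h RT.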
# M1 agonist = M1 muscarinic receptor agonism; CHO-M1 cells, Fluo-4 calcium fluorescence, agonist mode; active compounds read high; B-score at 10 µM; 64,000 compounds, 3% hits; AID 626;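 active = fluorescence rise, raw or as B-score row- and column-corrected plate score, outside the 99.7% band of its plate's samples, either direction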
# D1 allo mod = allosteric modulators of human D1 dopamine receptor. HEK293 D1, CRE-luciferase, dopamine EC30 potentiation; actives deviate in either direction. B-score at 10 µM. 58,000 compounds, 5.9% hits. AID 641;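 active = luminescence count or its row- and column-corrected plate score outside the 99.7% band of the plate's sample wells, on either side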
# * hit, by the source's call; . = no result given.
SMILES,TNAP act DEA,S1P1 ag pot,M1 antagonist,S1P3 ag,M1 agonist,D1 allo mod
Cn1c(=O)[nH]c(=O)c2c1nc(N1CCN(Cc3ccccc3)CC1)n2CCCc1ccccc1,1,-24.1,-2.51,-1.6,0.0338,3.83
CCOc1ccc(NC(=O)CN2CCN(CC(=O)Nc3ccc(F)cc3)CC2)cc1,1,-33.5,0.203,-0.5,-0.242,0.0079
Cc1ccc(S(=O)(=O)N[C@H](C(=O)N2CCC(C(=O)N3CCC[C@H]3C(=O)O)CC2)C(C)C)cc1,0.9,8.2,0.458,-0.7,0.261,-0.571
Cc1ccc2cc(CN(Cc3cccs3)C(=O)c3ccco3)c3nnnn3c2c1C,0.9,0.2,-0.307,0.1,1.7,3.67*
CC(C)(C)C(=O)Cn1c(=N)n(Cc2ccccc2)c2ccccc21,1,-7.0,-0.474,-1.1,-1.43,-3.29*
CCCc1ccc(Oc2cn[nH]c2-c2ccc(O)c(C)c2O)cc1,1,58.1*,0.0227,-1.7,-1.92,0.00315
O=C(c1ccccc1)C(CCC(CN1CCOCC1)C(=O)c1ccccc1)CN1CCOCC1 (stereo not given),0.9,92.6*,-0.0782,-4.7,-0.28,.
COC(=O)CSc1ncnc2c1sc1nc(-c3ccco3)c3c(c12)CC(C)(C)OC3,0.9,8.6,0.667,11.3,-0.29,.
CC(C)C(NC(=O)C1CCCCC1)C(=O)Nc1ccccn1 (stereo not given),1.1,-0.8,0.0987,-0.1,-0.761,0.561
Cc1sc(NC(=O)c2ccco2)nc1-c1ccc2c(c1)CC(C)N2C(=O)C1CC1 (stereo not given),0.9,11.8,-3.65*,-0.4,14.1*,-3.65*
OC(c1cccc(OCc2ccccc2)c1)c1nnc(-c2ccccc2)o1 (stereo not given),0.9,111.4*,0.193,-0.4,-2.34,-1.3
CCn1c(CSc2nnc(-c3ccc4c(c3)OCO4)o2)nc2cc(S(=O)(=O)N(C)C)ccc21,0.9,25.0,.,0.0,.,.
Cc1ccc(-n2c(C)cc(C(=O)COC(=O)c3c(C)noc3C)c2C)cc1,1,61.6*,-0.329,-0.1,-1.4,0.315
CCC(CO)Nc1ncnc2c1cnn2-c1ccc(Cl)cc1 (stereo not given),0.9,-0.3,-0.714,-1.1,1.5,-5.72*
COc1ccc(C(c2c(O)ccc3ccccc23)N2CCOCC2)c(OC)c1 (stereo not given),1.1,110.2*,0.0524,-1.5,0.224,-0.885
COc1cccc(NC(=O)CSc2nnc(-c3cccc(OC(C)C)c3)n2N)c1,0.9,1.2,0.66,-1.6,-0.357,-0.0878
Cc1nn(C)cc1C1C2=C(CC(C)(C)CC2=O)OC2=C1C(=O)CC(C)(C)C2,0.9,-5.6,-0.728,-4.1,0.0599,-0.0115
O=C(/C=C/Nc1cccc(O)c1)c1ccccc1,0.9,0.2,0.00183,-0.8,0.449,-8.73*
N#Cc1c(-c2ccccc2)nc(SCc2nc(N)nc(N3CCCCC3)n2)[nH]c1=O,0.9,-5.7,0.452,1.3,1.59,-3.2*
Cc1cc(NCCCn2ccnc2)n2ncc(-c3ccccc3)c2n1,1,5.5,-0.395,0.1,-0.0428,-6.44*
COc1ccc(-c2noc(CCC(=O)Nc3nc4ccccc4s3)n2)cc1,0.9,.,0.77*,.,-0.255,0.221
COc1ccc(C)cc1Nc1cc(C)nc2ncnn12,1,-5.9,-0.339,-1.6,-0.445,-0.264
CN1CCN(C(=O)c2cc3nc(-c4ccc(F)cc4)cc(C(F)(F)F)n3n2)CC1,0.9,-21.6,0.0203,-0.5,-0.791,-0.339
CCN(CC)S(=O)(=O)c1cccc(-c2nnc(SCCOc3ccc(Cl)cc3)o2)c1,1,11.9,0.0533,-0.8,-1.48,-1.75
CCOC(=O)c1sc2nc(-c3ccco3)c3c(c2c1N)CC(C)(C)OC3,0.9,2.4,0.0798,-1.7,-1.35,4.04*
SMILES,TNAP act DEA,S1P1 ag pot,M1 antagonist,S1P3 ag,M1 agonist,D1 allo mod
CCC(c1nnc(SCC(=O)Nc2nnc(-c3ccccc3)o2)n1Cc1ccccc1)N(C)C (stereo not given),1.1,-23.0,0.198,-0.8,0.107,1.1
O=C(Cc1cccs1)Nc1cccnc1,0.8,3.3,-0.651,-0.4,-1.18,-0.847
CCOC(=O)N1CCC(NC(=O)CCC(=O)N2CCOc3ccc(C)cc32)CC1,1,-20.2,3.35*,-1.3,0.275,-0.876
C=CCn1c(=N)n(CC(O)COc2ccccc2OC)c2ccccc21 (stereo not given),1,-18.1,-1.14,0.5,-0.035,-5.36*
Cc1cccc(-n2ncc3c(NC(C)C)ncnc32)c1,1,4.2,-1.29,-0.9,-0.015,-3.57*
C=CCn1cc(C(=O)NCCCOC)c(=O)c2cc(S(=O)(=O)N(CC)CC)ccc21,0.9,-14.0,0.517,-0.2,-0.243,-0.232
COc1cc(OC)cc(C(=O)Nc2ccccc2N2CCOCC2)c1,0.9,8.5,-0.141,1.5,6.53*,2.21
CCn1c(SCC(=O)Nc2ccccc2C(=O)OC)nnc1-c1ccoc1C,0.9,-30.0,0.578,4.2,-0.35,-0.435
CN1C(=O)C(O)(C2COC(C)(C)CC2=O)c2cc(Br)ccc21 (stereo not given),0.9,24.5,-0.492,-1.1,0.142,-0.204
CCOC(=O)c1ccccc1NC(=O)CSc1nnnn1C1CCCCC1,0.9,-9.8,-1.9,0.6,0.0437,0.0604
Cc1nnc(SCCn2c(N3CCC(Cc4ccccc4)CC3)nc3c2c(=O)[nH]c(=O)n3C)s1,0.9,.,-0.763,.,-0.619,0.42
CCOC(=O)N1CCC(NC(=O)c2ccc3c(c2)sc2nc(-c4cccc(OC)c4)cn23)CC1,0.9,-19.6,-1.22,-0.8,1.5,-2.61*
COc1ccc2ccccc2c1CN1CCN(C)CC1,0.9,-19.2,-0.365,0.6,-1.89,-2.44*
Cc1cc2nc(-c3ccc(SCC(=O)N4CCOCC4)nc3)[nH]c2cc1C,0.9,.,-0.575,.,11.7*,-2.59
OCCCc1nc2n(n1)C(c1cccs1)C=C(c1ccccc1)N2 (stereo not given),0.8,-1.4,-14.9*,1.7,431*,0.305
Clc1ccc(CSc2nnc(-c3ccncc3)o2)c(Cl)c1,1,76.0*,0.00376,0.8,0.0716,0.0278
CCn1c(SCC(=O)c2cc(OC)ccc2OC)nc2c1c(=O)n(C)c(=O)n2C,0.8,-19.2,0.626,-0.8,0.51,4.93*
CCn1c(N2CCN(C(=O)C34CC5CC(CC(C5)C3)C4)CC2)nc2ccccc21,0.9,-3.8,-0.153,-1.6,0.395,0.0507
Cc1noc(/C=C/N(C)C)c1S(=O)(=O)N1CCCC(C(=O)NCc2ccccc2Cl)C1 (stereo not given),1,7.2,-1.15,0.4,0.264,-0.348
CCC(CC)C(=O)Nc1cc(C)cc(C)c1,1,1.6,3.27*,-0.4,-0.0328,-0.011
CCn1nnc(NC(=O)c2cccnc2)n1,0.9,-1.7,0.775*,-1.6,-0.956,0.00483
Cn1c(=O)[nH]c(=O)c2[nH]c(CN3CCN(Cc4ccccc4)CC3)nc21,1,-19.7,2.01,1.1,0.91,-4.28*
O=C1NC2=C(C(=O)CCC2)C(c2ccc3ncccc3c2)N1 (stereo not given),0.9,3.5,-1.21,0.3,0.577,1.48

# Bioassay records (PubChem BioAssay)
